Laboratory results published in ChEMBL document CHEMBL1124387, “Cardiotonic agents. 9. Synthesis and biological evaluation of a series of (E)-4,5-dihydro-6-[2-[4-(1H-imidazol-1-yl)phenyl]ethenyl]-3 (2H)-pyridazinones: a novel class of compounds with positive inotropic, antithrombotic, and vasodilatory activities for the treatment of congestive heart failure” (J Med Chem, 1989).
Values joined by “and” are separate entries in the source; they are usually repeats but may differ in a detail not shown here. Equal values may be shown once.

Experiments:
[1] = tested on: Canis familiaris; assay: Hemodynamic activity in anesthetized dog as percent change in blood pressure from baseline (123 mmHg) at 0.3 mg/kg administered intravenously; format: functional, Canis lupus familiaris; details: route intravenous
In short: (§1)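 Acutely instrumented anesthetized dogs (n = 6), 30-min control period. Compound in 0.9% saline, or dilute HCl diluted with saline, at 0.1 mL/kg iv over 1 min. At least four ascending half-log doses, 10 min apart, one compound per animal. Recorded: LV dP/dtmax, heart rate, aortic pressure and forelimb resistance. Values are maximum response from control average ± SEM.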

[2] = target: Phosphodiesterase 3 (Homo sapiens, UniProt Q14432+Q13370); assay: Inhibition of phosphodiesterase 3 from human platelets at 1*10e-7-1*10e-4 M
In short: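 Fraction III cAMP-PDE from guinea pig heart or human platelets. Substrate [3H]cyclic AMP 1.0 μM at 30°C, with hydrolysis held to ≤10-20% and kept linear over 30 min. Compounds in DMSO, 2.5% final.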

[3] = tested on: Canis familiaris; assay: Hemodynamic activity in anesthetized dog as percent change in heart rate from baseline (152 bpm) at 0.1 mg/kg administered intravenously; format: functional, Canis lupus familiaris; details: route intravenous; in short: as §1
[4] = tested on: Canis familiaris; assay: Hemodynamic activity in anesthetized dog as percent change in blood pressure from baseline (123 mmHg) at 0.1 mg/kg administered intravenously; format: functional, Canis lupus familiaris; details: route intravenous; in short: as §1
[5] = tested on: Canis familiaris; assay: Hemodynamic activity in anesthetized dog as percent change in fore limb resistance from baseline (2.77 mmHg/mL/min) at 0.001 mg/kg administered intravenously; format: functional, Canis lupus familiaris; details: route intravenous; in short: as §1
[6] = tested on: Canis familiaris; assay: (§2) Decrease in thrombus weight in anesthetized dog coronary artery; format: functional, Canis lupus familiaris
In short: (§3)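 Pentobarbital-anesthetized (32 mg/kg iv), ventilated dogs, allowed 30 min to stabilize. Continuous infusion of compound (1.0, 3.0 or 10.0 μg/kg/min) or saline began 15 min before 50 μA current was applied to an intraluminal electrode in the circumflex coronary artery. After 60 min of stimulation the animals were euthanized and the thrombus dissected and weighed. One treatment per animal.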

[7] = species: Canis familiaris; assay: Ratio of positive inotropic activity to peripheral Vasodilator activity in dogs; format: functional, Canis lupus familiaris
In short: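 Inotropic ED20 is the iv bolus dose giving a 20% rise in dP/dtmax in anesthetized dogs. Vasodilator ED20 is the bolus dose into the brachial cannula of a constant-flow perfused forelimb (pentobarbital 30 mg/kg iv then 3.0 mg/kg/h, heparinized) giving a 20% fall in perfusion pressure. Each ED20 was taken from its dose-response curve; the ratio is PI/PV.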

[8] = tested on: Canis familiaris; assay: Hemodynamic activity in anesthetized dog as percent change in heart rate from baseline (152 bpm) at 0.001 mg/kg administered intravenously; format: functional, Canis lupus familiaris; details: route intravenous; in short: as §1
[9] = tested on: Canis familiaris; assay: Percentage increase in left ventricular contractility in anesthetized dog; format: functional, Canis lupus familiaris, Heart left ventricle
[10] = tested on: Canis familiaris; assay: Hemodynamic activity in anesthetized dog as percent change in fore limb resistance from baseline (2.77 mmHg/mL/min) at 0.01 mg/kg administered intravenously; format: functional, Canis lupus familiaris; details: route intravenous; in short: as §1
[11] = tested on: Canis familiaris; assay: Cardiovascular activity in presence of beta-adrenoceptor blockade in dogs as percent change in heart rate from base line (136 bpm) at 0.01 mg/kg; format: functional, Canis lupus familiaris
[12] = tested on: Canis familiaris; assay: Hemodynamic activity in anesthetized dog as percent change in fore limb resistance from baseline (2.77 mmHg/mL/min) at 0.1 mg/kg administered intravenously; format: functional, Canis lupus familiaris; details: route intravenous; in short: as §1
[13] = tested on: Canis familiaris; assay: Cardiovascular activity in presence of beta-adrenoceptor blockade in dogs as percent change in blood pressure from base line (116/94 mmHg) at 0.01 mg/kg dose before nadolol administration; -9/-11
[14] = tested on: Canis familiaris; assay: Hemodynamic activity in anesthetized dog as percent change in blood pressure from baseline (123 mmHg) at 0.003 mg/kg administered intravenously; format: functional, Canis lupus familiaris; details: route intravenous; in short: as §1
[15] = tested on: Canis familiaris; assay: Hemodynamic activity in anesthetized dog as percent change in blood pressure from baseline (123 mmHg) at 0.01 mg/kg administered intravenously; format: functional, Canis lupus familiaris; details: route intravenous; in short: as §1
[16] = tested on: Canis familiaris; assay: Hemodynamic activity in anesthetized dog as percent change in left ventricular myocardial activity from baseline (2271 mmHg/s) at 0.003 mg/kg administered intravenously; format: functional, Canis lupus familiaris, Heart left ventricle; details: route intravenous; in short: as §1
[17] = tested on: Canis familiaris; assay: Hemodynamic activity in anesthetized dog as percent change in heart rate from baseline (152 bpm) at 0.01 mg/kg administered intravenously; format: functional, Canis lupus familiaris; details: route intravenous; in short: as §1
[18] = tested on: Canis familiaris; assay: Hemodynamic activity in anesthetized dog as percent change in heart rate from baseline (152 bpm) at 0.03 mg/kg administered intravenously; format: functional, Canis lupus familiaris; details: route intravenous; in short: as §1
[19] = tested on: Canis familiaris; assay: Hemodynamic activity in anesthetized dog as percent change in fore limb resistance from baseline (2.77 mmHg/mL/min) at 0.03 mg/kg administered intravenously; format: functional, Canis lupus familiaris; details: route intravenous; in short: as §1
[20] = Partition coefficient (logP); format: physicochemical; details: octanol/water
[21] = tested on: Canis familiaris; assay: Weight of thrombus after 60 min of 10 ug/kg/min; format: functional, Canis lupus familiaris
In short: (§4)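 Anesthetized adult dogs were given sodium pentobarbital (32 mg/kg iv), intubated and artificially respired, then allowed 30 min to stabilize after surgery. Circumflex coronary thrombosis was induced by delivering 50 μA through an intraluminal silver-coated copper electrode, which denuded the endothelium. Continuous drug or saline infusion began 15 min before current onset and ran throughout, with one treatment per animal. After 60 min of stimulation the thrombus was dissected and weighed.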

[22] = tested on: Canis familiaris; assay: as §2; format: functional, Canis lupus familiaris; in short: as §3; remark: listed apart in the source
[23] = tested on: Canis familiaris; assay: Hemodynamic activity in anesthetized dog as percent change in left ventricular myocardial activity from baseline (2271 mmHg/s) at 0.03 mg/kg administered intravenously; format: functional, Canis lupus familiaris, Heart left ventricle; details: route intravenous; in short: as §1
[24] = tested on: Canis familiaris; assay: Weight of thrombus after 60 min of 3 ug/kg/min; format: functional, Canis lupus familiaris; in short: as §4
[25] = tested on: Canis familiaris; assay: Cardiovascular activity in presence of beta-adrenoceptor blockade in dogs as percent change in heart rate from base line (121 bpm) at 0.01 mg/kg; format: functional, Canis lupus familiaris
[26] = species: Canis familiaris; assay: 50% increase in myocardial contractility (dP/dT max) in dogs; format: functional, Canis lupus familiaris, Myocardium; in short: as §1
[27] = tested on: Canis familiaris; assay: Weight of thrombus after 60 min of 1 ug/kg/min; format: functional, Canis lupus familiaris; in short: as §3
[28] = tested on: Canis familiaris; assay: Hemodynamic activity in anesthetized dog as percent change in heart rate from baseline (152 bpm) at 0.3 mg/kg administered intravenously; format: functional, Canis lupus familiaris; details: route intravenous; in short: as §1
[29] = tested on: Canis familiaris; assay: Hemodynamic activity in anesthetized dog as percent change in fore limb resistance from baseline (2.77 mmHg/mL/min) at 0.003 mg/kg administered intravenously; format: functional, Canis lupus familiaris; details: route intravenous; in short: as §1
[30] = tested on: Canis familiaris; assay: Hemodynamic activity in anesthetized dog as percent change in blood pressure from baseline (123 mmHg) at 0.03 mg/kg administered intravenously; format: functional, Canis lupus familiaris; details: route intravenous; in short: as §1
[31] = tested on: Canis familiaris; assay: Cardiovascular activity in presence of beta-adrenoceptor blockade in dogs as percent change in forelimb vascular resistance from base line (4.71 mmHg/mL/min) at 0.01 mg/kg before nadolol administration
[32] = tested on: Canis familiaris; assay: Cardiovascular activity in presence of beta-adrenoceptor blockade in dogs as percent change in forelimb vascular resistance from base line (5.23 mmHg/mL/min) at 0.01 mg/kg given 15 min after nadolol; format: functional, Canis lupus familiaris
[33] = tested on: Canis familiaris; assay: Cardiovascular activity in presence of beta-adrenoceptor blockade in dogs as percent change in blood pressure from base line (109/88 mmHg) at 0.01 mg/kg dose given 15 min after nadolol; -10/-13; format: functional, Canis lupus familiaris
[34] = tested on: Canis familiaris; assay: Cardiovascular activity in presence of beta-adrenoceptor blockade in dogs as percent change in left ventricular myocardial contractility from base line (1869 mmHg/s) at 0.01 mg/kg dose given 15 min after nadolol; format: functional, Canis lupus familiaris, Heart left ventricle
[35] = tested on: Canis familiaris; assay: Hemodynamic activity in anesthetized dog as percent change in fore limb resistance from baseline (2.77 mmHg/mL/min) at 0.3 mg/kg administered intravenously; format: functional, Canis lupus familiaris; details: route intravenous; in short: as §1

IC50 [2]: 77 nM | logP [20]: 1.71
SMILES: CC1CC(=O)NN=C1/C=C/c1ccc(-n2ccnc2)cc1.Cl (stereo not given)
Change [1]: -40% | Change [3]: 28% | Change [4]: -35% | Change [5]: 0.3% | Inhibition [6]: 65% and 44% | Ratio [7]: 1.29 | Change [8]: 0.2% | Increase [9]: 19% | Change [10]: -36% | Change [11]: 18% | Change [12]: -58% | Change [13]: -9% | Change [14]: -5% | Change [15]: -13% | Change [16]: 19% | Change [17]: 12% | Change [18]: 23% | Change [19]: -49% | Thrombus weight [21]: 10 mg | Inhibition [22]: 40% | Change [23]: 117% | Thrombus weight [24]: 6.3 mg | Change [25]: 6% | Dose [26]: 8 µg/kg | Thrombus weight [27]: 10.7 mg | Change [28]: 33% | Change [29]: -15% | Change [30]: -24% | Change [31]: -19% | Change [32]: -13% | Change [33]: -10% | Change [34]: 25% | Change [35]: -54%
